Measured values reported in ChEMBL document CHEMBL1123658, “1-(2-pyridinyl)piperazine derivatives with antianaphylactic, antibronchospastic, and mast cell stabilizing activities” (J Med Chem, 1987).

Assays:
[1] = test system: Rattus norvegicus; assay: Rat PCA Test(50% inhibition of spot areas)in the female albino rats after (ip) administration in 10% aqueous acacia gum; type: functional; conditions: read-out: ID50 (the source's name)
Procedure, shortened: (§1)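 Female albino rats (200–250 g) received intradermal ventral injections of rat anti-egg-albumin antiserum; donors were raised with egg albumin im plus H. pertussis ip, and serum was taken at 12 days. 24 h later, compound was given ip in 10% acacia gum (10 mL/kg), 10 rats/group. Challenge 30 min later was iv 0.3% egg albumin plus 1% Evans blue. Blued areas were measured 30 min after challenge.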

[2] = test system: Cavia porcellus; assay: Antibronchospatic activity determined by histamine stimulated bronchospasm inhibition in guinea pigs after(i.v.) administration; type: functional, Bronchiole
Procedure, shortened: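 Guinea pigs, Konzett–Rössler preparation. Bronchospasm was induced with histamine. Compound was given iv (1 mL/kg) 1 min before the agonist, dissolved in saline or saline with slight excess HCl or CH3SO3H (pH 3.5–4). Three doses were tested in duplicate, chosen to give 20–90% inhibition. ID75 was read graphically from log dose–response curves.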

[3] = In vivo toxic effect was determined in mouse after intraperitoneal administration with 10% aqueous acacia gum; value ranges from 4.25-7.74; type: toxicity, organism-based; conditions: ip
Procedure, shortened: (§2)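 Female albino mice (20-30 g), 10 animals per dose, dosed intraperitoneally with compound in solution or suspension; compounds tested as salts unless noted. Mortality was recorded over 7 days.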

[4] = test system: Rattus norvegicus; assay: Inhibition of mast cell degranulation was assessed in female albino rats at a dose of 42 umol/kg iv; type: functional
[5] = In vivo toxic effect was determined in mouse after intraperitoneal administration with 10% aqueous acacia gum; value ranges from 0.50-0.84; type: toxicity, organism-based; conditions: ip; procedure, shortened: as §2
[6] = test system: Rattus norvegicus; assay: Rat PCA Test(50% inhibition of spot areas)in the female albino rats after (ip) administration in 10% aqueous acacia gum; value ranges from 14-22; type: functional; conditions: read-out: ID50 (the source's name); procedure, shortened: as §1
[7] = In vivo toxicity in mouse after oral administration with 10% aqueous acacia gum; type: organism-based
Procedure, shortened: (§3)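 Female albino mice, 20-30 g. Compound given orally as solution or suspension in 10% aqueous acacia gum, 10 animals per dose. Deaths recorded over 7 days.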

[8] = test system: Rattus norvegicus; assay: Rat PCA Test(50% inhibition of spot areas)in the female albino rats after oral administration in 10% aqueous acacia gum; value ranges from 8-11; type: functional; conditions: read-out: ID50 (the source's name)
Procedure, shortened: (§4)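 Female rats (200-250 g) were passively sensitized by ventral intradermal anti-egg-albumin antiserum. This was raised in rats by intramuscular 1% egg albumin plus ip H. pertussis vaccine, with serum taken at 12 days. After 24 h, groups of 10 were dosed orally with compound or vehicle (10 mL/kg). At 60 min, iv challenge used 0.3% egg albumin with 1% Evans blue. Blued areas were measured after 30 min.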

[9] = test system: Rattus norvegicus; assay: Inhibition of mast cell degranulation was assessed in female albino rats at a dose of 23 umol/kg iv; type: functional
[10] = In vivo toxic effect was determined in mouse after intraperitoneal administration with 10% aqueous acacia gum; value ranges from 0.27-0.50; type: toxicity, organism-based; conditions: ip; procedure, shortened: as §2
[11] = In vivo toxic effect was determined in mouse after oral administration with 10% aqueous acacia gum; value ranges from 0.53-0.84; type: toxicity, organism-based
[12] = In vivo toxic effect was determined in mouse after oral administration with 10% aqueous acacia gum;Value ranges from(5.68-7.37); type: toxicity, organism-based; procedure, shortened: as §3
[13] = In vivo toxic effect was determined in mouse after intraperitoneal administration with 10% aqueous acacia gum; value ranges from 1.02-1.35; type: toxicity, organism-based; conditions: ip; procedure, shortened: as §2
[14] = In vivo toxic effect was determined in mouse after intraperitoneal administration with 10% aqueous acacia gum; value ranges from 0.89-1.63; type: toxicity, organism-based; conditions: ip; procedure, shortened: as §2
[15] = In vivo toxic effect was determined in mouse after oral administration with 10% aqueous acacia gum; value ranges from 1.19-2.07; type: toxicity, organism-based; procedure, shortened: as §3
[16] = test system: Rattus norvegicus; assay: Rat PCA Test(50% inhibition of spot areas)in the female albino rats after (ip) administration in 10% aqueous acacia gum; value ranges from 66-231; type: functional; conditions: read-out: ID50 (the source's name); procedure, shortened: as §1
[17] = In vivo toxic effect was determined in mouse after oral administration with 10% aqueous acacia gum; value ranges from 0.69-1.33; type: toxicity, organism-based; procedure, shortened: as §3
[18] = test system: Rattus norvegicus; assay: Inhibition of mast cell degranulation was assessed in female albino rats at a dose of 48 umol/kg iv; type: functional
[19] = test system: Rattus norvegicus; assay: Rat PCA Test(50% inhibition of spot areas)in the female albino rats after oral administration in 10% aqueous acacia gum; type: functional; conditions: read-out: ID50 (the source's name); procedure, shortened: as §4
[20] = test system: Rattus norvegicus; assay: Rat PCA Test(50% inhibition of spot areas)in the female albino rats after (ip) administration in 10% aqueous acacia gum; value ranges from […]; type: functional; conditions: read-out: ID50 (the source's name); procedure, shortened: as §1
[21] = In vivo toxic effect was determined in mouse after intraperitoneal administration with 10% aqueous acacia gum; value ranges from 0.55-1.17; type: toxicity, organism-based; conditions: ip; procedure, shortened: as §2
[22] = test system: Rattus norvegicus; assay: Inhibition of mast cell degranulation was assessed in female albino rats at a dose of 45 umol/kg iv administration; type: functional
[23] = test system: Rattus norvegicus; assay: Rat PCA Test(50% inhibition of spot areas)in the female albino rats after oral administration in 10% aqueous acacia gum; Value ranges from (60-123); type: functional; conditions: read-out: ID50 (the source's name); procedure, shortened: as §4
[24] = test system: Rattus norvegicus; assay: Rat PCA Test(50% inhibition of spot areas)in the female albino rats after oral administration in 10% aqueous acacia gum;Value ranges from (2-34); type: functional; conditions: read-out: ID50 (the source's name); procedure, shortened: as §4
[25] = In vivo toxic effect was determined in mouse after intraperitoneal administration with 10% aqueous acacia gum; value ranges from 0.67-1.21; type: toxicity, organism-based; conditions: ip; procedure, shortened: as §2
[26] = In vivo toxic effect was determined in mouse after intraperitoneal administration with 10% aqueous acacia gum; value ranges from 0.28-0.52; type: toxicity, organism-based; conditions: ip; procedure, shortened: as §2
[27] = In vivo toxic effect was determined in mouse after oral administration with 10% aqueous acacia gum; value ranges from 0.41-0.93; type: toxicity, organism-based
[28] = test system: Rattus norvegicus; assay: Inhibition of mast cell degranulation was assessed in female albino rats at a dose of 35 umol/kg iv; type: functional
[29] = test system: Rattus norvegicus; assay: Rat PCA Test(50% inhibition of spot areas)in the female albino rats after (ip) administration in 10% aqueous acacia gum; value ranges from 115-142; type: functional; conditions: read-out: ID50 (the source's name); procedure, shortened: as §1

## O=C(O)CCN1CCN(c2ccccn2)CC1
[1]
  ED50: > 1280 µmol/kg
[2]
  ID75: 5.23 µM/kg
[3]
  LD50: 5540 µmol/kg

## Cc1cc(C)c(C)c(NC(=O)CCN2CCN(c3ccccn3)CC2)c1C.Cl.Cl
[4]
  inhibition in vivo at 42 µmol/kg: 2%
[5]
  LD50: 570 µmol/kg
[6]
  ED50: 18 µmol/kg

## O=c1[nH]c2ccccc2n1CCCN1CCN(C(c2ccccc2)c2ccccc2)CC1 [OXATOMIDE]
[7]
  LD50: > 7300 µmol/kg
[2]
  ID75: 0.08 µM/kg
[8]
  ED50: 9 µmol/kg
[9]
  inhibition in vivo at 23 µmol/kg: 40%

## COc1cccc(N2CCN(CCC(=O)Nc3ccccc3N)CC2)n1.Cl.Cl
[10]
  LD50: 370 µmol/kg
[2]
  ID75: 108 µM/kg
[11]
  LD50: 670 µmol/kg

## COc1cccc(NC(=O)CCN2CCN(c3ccccn3)CC2)c1.Cl.Cl
[12]
  LD50: 7100 µmol/kg
[1]
  ED50: > 118 µmol/kg
[13]
  LD50: 1180 µmol/kg
[2]
  ID75: 0.56 µM/kg

## CCC(=O)Nc1ccc(NC(=O)CCN2CCN(c3ccccn3)CC2)cc1.Cl.Cl
[14]
  LD50: 1050 µmol/kg
[15]
  LD50: 1530 µmol/kg
[2]
  ID75: 0.23 µM/kg
[16]
  ED50: 147 µmol/kg

## Cl.Cl.O=C(CCN1CCN(c2ccccn2)CC1)Nc1ccc(Cl)cc1
[17]
  LD50: 960 µmol/kg
[18]
  inhibition in vivo at 48 µmol/kg: 0%
[19]
  ED50: > 96 µmol/kg
[20]
  ED50: 43 µmol/kg
[21]
  LD50: 620 µmol/kg

## Cc1cccc(C)c1NC(=O)CCN1CCN(c2ccccn2)CC1
[22]
  inhibition in vivo at 45 µmol/kg: 27%
[23]
  ED50: 86 µmol/kg
[24]
  ED50: 8 µmol/kg
[25]
  LD50: 810 µmol/kg

## Cl.Cl.N#Cc1ccc(NC(=O)CCN2CCN(c3ccccn3)CC2)cc1
[26]
  LD50: 390 µmol/kg
[27]
  LD50: 620 µmol/kg
[1]
  ED50: > 39 µmol/kg
[2]
  ID75: 0.64 µM/kg

## CCOC(=O)C(=O)Nc1ccc(NC(=O)CCN2CCN(c3ccccn3)CC2)cc1
[28]
  inhibition in vivo at 35 µmol/kg: 7%
[7]
  LD50: > 7050 µmol/kg
[2]
  ID75: 0.23 µM/kg
[29]
  ED50: 127 µmol/kg
